# Screening results: PubChem BioAssay, several laboratories
# Sampled rows, rich in hits. Any-hit rate of the full collection: about 2.4%.
# UBC9 SUMO inh: inhibitors of human SUMOylation (UBC9); HTRF SUMOylation assay, SAE1/SAE2 + UBC9, in vitro; P63279; AID 2006; inhibition, % at 35 µM; hit rate 0.36% among 290,000; in the data active = inhibition above about 50%, passing the limit was not always enough
# A3A deaminase: human APOBEC3A DNA deaminase inhibition; recombinant A3A, FAM/TAMRA ssDNA deamination fluorescence; inhibition, % at 20 µM; AID 493011; hit rate 0.41% among 330,000; P31941;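 active = at least 40% inhibition at 20 µM here, with at most 30% in a related deaminase screen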;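 also: plate controls were A3A with DMSO for no effect and wells lacking A3A enzyme for full effect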
# PfG6PD inh: PfG6PD (Plasmodium falciparum) enzyme inhibition; PfGluPho enzyme, NADPH resazurin-diaphorase fluorescence; inhibition, % at 20 µM; hit rate 0.78% among 350,000;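 active = inhibition reaching at least a set limit at 20 µM in the primary screen, cut at about 59% in these data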;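 also: 0% = DMSO wells with substrate and 100% = DMSO wells lacking glucose-6-phosphate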
# M18AAP inhibitor: PfM18AAP enzyme inhibition; recombinant PfM18AAP, H-Glu-NHMec fluorogenic cleavage; hit rate 1.2% among 290,000; inhibition, % at 7.35 µM;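 active = inhibition above the campaign mean inhibition over all tested compounds plus 3 SD, cut at about 28% in these data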;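 also: 0% = plate median of test compound wells and 100% = 2 mM ZnCl2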
# APOBEC3G inh: APOBEC3G (human) deaminase inhibition; recombinant A3G, ssDNA deamination FAM/TAMRA fluorescence; inhibition, % at 20 µM; hit rate 0.28% among 330,000;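 active = inhibition of at least 40% at 20 µM, with no more than 30% in the related APOBEC3A deaminase screen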;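 also: plate controls were DMSO wells with A3G for no effect and wells lacking A3G enzyme for full effect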
# HKDC1 inhibitor: inhibitors of human hexokinase HKDC1. recombinant HKDC1, G6PDH/diaphorase resazurin coupled fluorescence. inhibition, % at 20 µM. hit rate 0.16% among 340,000. AID 493160;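 active = inhibition above about 35% when tested at 20 µM, limit read from the data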;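 also: plate controls were DMSO wells with enzyme for no effect and DMSO wells lacking enzyme for full effect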
# Target sequence (Q2TB90 whole entry, looked up): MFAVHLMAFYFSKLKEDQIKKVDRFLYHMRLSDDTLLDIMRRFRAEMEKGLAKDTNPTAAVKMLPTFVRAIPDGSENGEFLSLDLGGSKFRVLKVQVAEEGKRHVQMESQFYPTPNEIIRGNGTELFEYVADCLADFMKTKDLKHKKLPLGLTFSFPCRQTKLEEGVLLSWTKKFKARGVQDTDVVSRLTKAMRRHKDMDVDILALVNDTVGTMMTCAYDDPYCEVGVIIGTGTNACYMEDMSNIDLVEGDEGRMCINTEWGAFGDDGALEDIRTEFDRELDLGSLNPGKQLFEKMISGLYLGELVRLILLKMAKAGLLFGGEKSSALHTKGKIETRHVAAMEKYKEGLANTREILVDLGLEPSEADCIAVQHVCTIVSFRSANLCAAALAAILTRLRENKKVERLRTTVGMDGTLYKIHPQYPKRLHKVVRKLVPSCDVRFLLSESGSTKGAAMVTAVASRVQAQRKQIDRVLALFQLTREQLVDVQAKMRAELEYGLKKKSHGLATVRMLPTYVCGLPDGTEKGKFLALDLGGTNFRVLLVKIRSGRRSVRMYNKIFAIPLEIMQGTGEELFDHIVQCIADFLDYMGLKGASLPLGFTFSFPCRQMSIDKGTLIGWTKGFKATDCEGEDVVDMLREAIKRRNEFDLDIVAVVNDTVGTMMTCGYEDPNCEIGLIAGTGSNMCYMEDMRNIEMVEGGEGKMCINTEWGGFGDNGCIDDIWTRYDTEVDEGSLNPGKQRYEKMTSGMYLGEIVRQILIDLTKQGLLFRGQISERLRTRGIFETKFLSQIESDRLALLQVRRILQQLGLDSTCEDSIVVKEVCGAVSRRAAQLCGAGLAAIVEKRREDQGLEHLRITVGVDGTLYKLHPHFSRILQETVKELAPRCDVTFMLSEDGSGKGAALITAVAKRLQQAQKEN
#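 System: Recombinant HKDC1 hexokinase | Amount: HKDC1 at 5 µg/mL | Reagent: Glucose with 1 mM ATP | Doses: Single 20 µM dose | Incubation: Reaction time 90 min, room temperature, protected from light | Signal: Coupled resazurin fluorescence, excitation 525 nm, emission 613 nm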
# PfG6PD confirm: confirmation of Plasmodium falciparum G6PD inhibitors; shares compounds with PfG6PD inh; recombinant PfGluPho, NADPH-diaphorase-resazurin fluorescence; inhibition, % at 20 µM; hit rate 34% among 2,400; AID 504753;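 active = inhibition of at least 50% at 20 µM in any single replicate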;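 also: 0% = DMSO with substrate and 100% = DMSO lacking glucose-6-phosphate substrate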
# Diaphorase 10uM: inhibits diaphorase or oxidizes, flagging false PfG6PD hits | shares compounds with PfG6PD inh | diaphorase-coupled resazurin reduction, fluorescence, NADPH 10 uM | inhibition, % at 20 µM | hit rate 39% among 820;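 active = average inhibition reaching 50% or more with the compound at 20 µM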;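 also: resorufin red fluorescence formed as diaphorase reduces resazurin using NADPH; 0% = DMSO with enzyme and 100% = DMSO without enzyme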
# Diaph ctr 30uM: inhibits diaphorase or oxidizes, flagging false PfG6PD hits; shares compounds with PfG6PD inh; Diaphorase/resazurin coupled assay, resorufin fluorescence, 30 uM NADPH; inhibition, % at 20 µM; hit rate 29% among 820; AID 504863;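 active = inhibition averaging 50% or more, tested at 20 µM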;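 also: 0% = DMSO with enzyme and 100% = DMSO wells lacking diaphorase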
# Active calls of the source: *; ? = inconclusive; . = not tested or not shown.
SMILES,UBC9 SUMO inh,A3A deaminase,PfG6PD inh,M18AAP inhibitor,APOBEC3G inh,HKDC1 inhibitor,PfG6PD confirm,others
CCC1CCCCN1C(=O)CSc1nnc(-c2ccc(OC)cc2)o1 (stereo unspecified),16,-1,4,2,-7,3,.,
O=S(=O)(N=C1C=CC(=NS(=O)(=O)c2ccccc2)c2ccccc21)c1ccccc1,.,.,62*,.,.,.,35,
CCOC(=O)c1sc(NC(=O)C2CCCO2)c(C(=O)OC)c1C (stereo unspecified),.,.,.,-1,.,.,.,
CCCOc1ccc2oc(=O)c3c(c2c1)CCCN3C(=O)CN1CCc2ccccc2C1,17,0,60*,6,-3,3,27,
CCOC(=O)c1c(C)[nH]c(C)c1C(=O)COC(=O)c1cccs1,.,5,60*,.,12,1,14,
CCOC(=O)/C(=C\c1cccc(O)c1)c1nc2sc(C)c(C)c2c(=O)[nH]1,-5,0,69*,29*,23,3,20,
CC1(OC(=O)C2CCCC2)C(=O)C=C2C=C(c3ccsc3)N(CCCCO)C=C2C1=O (stereo unspecified),13,-3,66*,.,-5,19,36,
CCOc1ccc(N(CC(=O)N/N=C/c2cc([N+](=O)[O-])ccc2Cl)S(C)(=O)=O)cc1,-16,2,87*,-8,1,9,60*,Diaphorase 10uM=72*;Diaph ctr 30uM=46
COc1cc(N)c2ncccc2c1Cl,.,.,60*,.,.,12,73*,Diaphorase 10uM=22;Diaph ctr 30uM=23
Cc1ccc(NS(=O)(=O)c2ccccc2)c2c1CC(C)(C)O2,21,-4,92*,6,-6,2,65*,Diaphorase 10uM=54*;Diaph ctr 30uM=50*
N#Cc1c(NC(=S)NC(=O)c2ccccc2)sc2c1CCC2,-3,-1,13,8,1,-10,.,
CN(CCCNC(=O)C1CCC(=O)N1Cc1ccccc1Cl)c1ccccc1 (stereo unspecified),-1,-4,-10,0,-6,-5,.,
COCC(=O)N/N=C/c1ccc(Sc2nc3ccccc3s2)o1,-10,1,60*,-1,2,1,21,
Cc1cccn2cc(-c3ccccc3)nc12,26,0,11,2,0,-3,.,
CCc1sc(C(=O)Nc2nc(C)cs2)cc1C,3,-2,61*,16,-8,2,11,
COc1ccc(-n2ccc(-c3nn(-c4cccc(C(F)(F)F)c4)ccc3=O)n2)cc1,-1,-1,25,-2,-4,-5,.,
N#CC1=C(N)OC2=C(C(=O)CCC2)C1c1ccc2c(c1)OCO2 (stereo unspecified),9,2,19,15,1,-2,.,
CCN(CC)c1ccc(N)cc1S(=O)(=O)Nc1ccccc1OC,0,6,67*,24,35,-9,35,
S=C(NCc1ccccc1)NCc1ccco1,-7,2,18,21,-1,0,.,
COc1ccc(C(=O)C2CCCN(C(=O)Cn3cncn3)C2)cc1OC (stereo unspecified),9,-3,18,7,3,-2,.,
CCn1c(C)nc2cc(C(=O)OC(C(F)(F)C(F)F)C(F)(F)C(F)F)ccc21,-11,4,61*,0,2,-1,15,
CC1=C(C(=O)N2CCOCC2)C(c2ccc(O)cc2)NC(=S)N1 (stereo unspecified),-7,-5,-2,5,-6,-5,.,
COc1cc(NCc2ccccc2)c2ncn(C(C)C)c2c1,.,-6,61*,.,-9,7,56*,Diaphorase 10uM=-3;Diaph ctr 30uM=-10
Cc1ccc(S(=O)(=O)O/N=C2\CCCc3ccccc32)cc1,13,-1,-9,-3,-7,17,.,
Cc1cccc(Nc2ncnc(N)c2[N+](=O)[O-])n1,-4,1,-3,3,0,-5,.,
SMILES,UBC9 SUMO inh,A3A deaminase,PfG6PD inh,M18AAP inhibitor,APOBEC3G inh,HKDC1 inhibitor,PfG6PD confirm,others
C=CCNC(=O)/C(=C/c1cn(-c2ccccc2)nc1-c1cccc([N+](=O)[O-])c1)NC(=O)c1ccccc1,-14,1,10,-15,1,-9,.,
O=C(COc1cccc2ccccc12)Nc1cc(Cl)ccc1C(=O)O,14,-3,105*,1,-5,19,69*,Diaphorase 10uM=60*;Diaph ctr 30uM=59*
COc1ccccc1-c1nc(C(=O)NCC2CCCO2)cc2c1[nH]c1ccccc12 (stereo unspecified),20,-3,64*,-6,-10,0,17,
O=C(NNC(=O)c1ccc(F)cc1F)c1ccc2c(c1)OCO2,10,7,0,0,-1,-7,.,
CN(C(=S)Nc1ccccc1)c1ccccc1,-1,1,4,-2,-1,10,.,
COc1cc(/C=N/O)cc(Br)c1OCc1ccc(Cl)cc1,15,2,81*,7,5,7,11,
CN1C(=O)CSc2ccc(NC(=O)N3CCc4ccccc43)cc21,18,-8,87*,-7,-2,-4,60*,Diaphorase 10uM=45;Diaph ctr 30uM=35
COc1ccc(/C=C/C(=O)NC(C)C)cc1Br,5,4,-21,-7,5,8,.,
O=C1C(=Cc2cccc(O)c2O)SC(=S)N1CCCN1CCOCC1,.,.,70*,.,.,.,50*,Diaphorase 10uM=-12;Diaph ctr 30uM=-6
CCn1ccnc1CN(C)C(=O)CCc1nnc(CCCc2ccccc2)o1,11,-5,-17,-2,-7,-3,.,
NC(=S)NN=Cc1nccc2ccccc12,.,.,80*,.,.,-22,38,
Cc1cc(=O)[nH]c(SCC(=O)NCCc2ccccc2)n1,7,-6,-8,1,-7,2,.,
O=C1C=CC(=O)N1CCCCCCCCCCN1C(=O)C=CC1=O,.,.,84*,.,.,3,55*,Diaphorase 10uM=-20;Diaph ctr 30uM=-25
CN(C)C=Nc1ccc2nc3c(cc2c1)[nH]c1ccccc13,50*,6,80*,-6,-3,19,54*,Diaphorase 10uM=37;Diaph ctr 30uM=45
COC(=O)C1CCN(c2nc3ccccc3nc2C(C#N)C(=O)OCC(C)C)CC1 (stereo unspecified),8,1,14,-10,1,-3,.,
Cc1ccn2c(Cc3ccccc3)c(-c3ccc(F)cc3)nc2c1,.,.,77*,.,.,.,10,
C[C@@H]1CCCCO[C@H](CN(C)C(=O)Nc2cccc3ccccc23)[C@@H](C)CN([C@H](C)CO)C(=O)c2cc(N(C)C)ccc2O1,.,.,63*,.,.,.,3,
O=C(Nc1ccon1)c1ccc(F)c(S(=O)(=O)N2CCCCC2)c1,18,-2,-13,4,-2,4,.,
O=C(Nc1ccc(N2CCOCC2)cc1)Nc1ccc2nc(-c3ccco3)c(-c3ccco3)nc2c1,?,6,-7,11,4,18,.,
COC(=O)CCC(=O)OC1(C)C(=O)C2=CN(CCc3ccccn3)C(c3ccc(OC)cc3)=CC2=C(Br)C1=O (stereo unspecified),.,-2,99*,.,-6,33,41,
